We go through 22 compounds from ChEMBL document CHEMBL1629469, “Pharmacophore model for pentamidine analogs active against Plasmodium falciparum” (Eur J Med Chem, 2010).

Experiment [1] deals with Plasmodium falciparum. The experiment in a line: Antimalarial activity against chloroquine and pyrimethamine -resistant Plasmodium falciparum K1 after 48 hrs by [3H]hypoxanthine incorporation assay. In kind it is functional, organism-based. Summed up: (§1)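 Asexual erythrocytic parasites in human red cells (1.25% hematocrit, 0.3% parasitemia) exposed to serial drug dilutions in RPMI 1640 with Hepes, AlbuMAX II, bicarbonate and neomycin. Incubation at 37 C under 93% N2/4% CO2/3% O2; [3H]hypoxanthine added after 48 h, then 24 h more. Incorporation counted by scintillation. IC50 taken from sigmoidal curves; four independent runs, each in duplicate; DMSO below 1%.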

The subject of experiment [2] is Plasmodium falciparum. The experiment can be described thus: Antimalarial activity against drug -sensitive Plasmodium falciparum NF54 after 48 hrs by [3H]hypoxanthine incorporation assay. It is filed as functional, organism-based. Summed up:
as §1

On to `COc1cc(C2=NCCN2)ccc1OCCCCCOc1ccc(C2=NCCN2)cc1OC`, for which the IC50 in the experiment on Plasmodium falciparum [1] was 24 nM; with Plasmodium falciparum [2], 112 nM.

On to `CCOC(=O)c1cc(C(=N)NC(C)C)ccc1OCCCCCOc1ccc(C(=N)NC(C)C)cc1C(=O)OCC`, for which the IC50 is 14.5 nM with Plasmodium falciparum [1] and 28.2 nM with Plasmodium falciparum [2].

For `N=C(N)c1ccc(OCCCCCOc2ccc(C(=N)N)c(O)c2)cc1O`, the IC50 with Plasmodium falciparum [1] was 631 nM; in the experiment with Plasmodium falciparum [2], 407 nM.

`Fc1cc(OCCCCCOc2ccc(C3=NCCN3)c(F)c2)ccc1C1=NCCN1`: the results for the IC50 with Plasmodium falciparum [1] and in the experiment on Plasmodium falciparum [2] were 8.51 nM and 50.1 nM, respectively.

With `CCOC(=O)c1cc(C(=N)N)ccc1OCCCCCOc1ccc(C(=N)N)cc1C(=O)OCC`, the results for the IC50 with Plasmodium falciparum [1] and with Plasmodium falciparum [2] were 26.3 nM and 97.7 nM, respectively.

Regarding `CCOC(=O)c1cc(C2=NCCN2)ccc1OCCCCCOc1ccc(C2=NCCN2)cc1C(=O)OCC`, the results for the half-maximal inhibitory concentration (IC50) in the experiment with Plasmodium falciparum [1] and with Plasmodium falciparum [2] were 33.1 nM and 234 nM, respectively.

Turning to `CCOC(=O)c1cc(C(=N)N)ccc1OCCCCCOc1ccc(C(=N)N)cc1C(N)=O`, the IC50 with Plasmodium falciparum [1] was 17 nM; in the experiment with Plasmodium falciparum [2] it was 120 nM.

For the compound `N=C(N)c1ccc(OCCCCCOc2ccc(C(=N)N)cc2C(N)=O)c(C(N)=O)c1`, the results for the IC50 in the experiment with Plasmodium falciparum [1] and with Plasmodium falciparum [2] were 47.9 nM and 302 nM, respectively.

Turning to `CC(=N)Nc1ccc(OCCCCCOc2ccc(NC(C)=N)cc2)cc1`, the IC50 is 57.5 nM with Plasmodium falciparum [1] and 468 nM in the experiment with Plasmodium falciparum [2].

On to `N/N=C(\N)c1ccc(OCCCCCOc2ccc(/C(N)=N/N)cc2)cc1`, for which the IC50 was 562 nM in the experiment with Plasmodium falciparum [1] and 282 nM in the experiment on Plasmodium falciparum [2].

`CC(C)NC(=N)c1ccc(OCCCCCOc2ccc(C(=N)NC(C)C)c(O)c2)cc1O`: the figures for the IC50 in the experiment on Plasmodium falciparum [1] and with Plasmodium falciparum [2] were 741 nM and 955 nM, respectively.

Take `Oc1cc(OCCCCCOc2ccc(C3=NCCN3)c(O)c2)ccc1C1=NCCN1`: the IC50 is 123 nM in the experiment on Plasmodium falciparum [1] and 58.9 nM in the experiment on Plasmodium falciparum [2].

In the case of `CC(C)NC(=N)c1ccc(OCCCCCOc2ccc(C(=N)NC(C)C)c(F)c2)cc1F`, the IC50 was 646 nM with Plasmodium falciparum [1] and 191 nM with Plasmodium falciparum [2].

For `CNC(=N)c1ccc(OCCCCCOc2ccc(C(=N)NC)cc2)cc1`, the values for the IC50 in the experiment on Plasmodium falciparum [1] and in the experiment with Plasmodium falciparum [2] were 5.01 nM and 26.9 nM, respectively.

Consider `N=C(N)c1ccc(OCCCCCOc2ccc(C(=N)N)c(F)c2)cc1F`, for which the figures for the IC50 with Plasmodium falciparum [1] and with Plasmodium falciparum [2] were 18.2 nM and 81.3 nM, respectively.

Take `CN1CCN=C1c1ccc(OCCCCCOc2ccc(C3=NCCN3C)cc2)cc1`: the values for the IC50 in the experiment on Plasmodium falciparum [1] and in the experiment on Plasmodium falciparum [2] were 501 nM and 204 nM, respectively.

Consider `N=C(N)c1ccc(SCCCCCSc2ccc(C(=N)N)cc2)cc1`, for which the values for the IC50 in the experiment with Plasmodium falciparum [1] and in the experiment with Plasmodium falciparum [2] were 23.4 nM and 34.7 nM, respectively.

`N=C(Nc1ccc(OCCCCCOc2ccc(NC(=N)c3ccccc3)cc2)cc1)c1ccccc1`: the values for the IC50 in the experiment on Plasmodium falciparum [1] and with Plasmodium falciparum [2] were 245 nM and 34.7 nM, respectively.

As to `N=C(N)c1ccc(OCCCCCOc2ccc(C(=N)N)cc2Cl)c(Cl)c1`, the IC50 in the experiment with Plasmodium falciparum [1] was 32.4 nM; in the experiment with Plasmodium falciparum [2] it was 105 nM.

Turning to `N=C(N)c1ccc(OCCCCCOc2ccc(C(=N)N)cc2Br)c(Br)c1`, the IC50 with Plasmodium falciparum [1] is 18.2 nM; in the experiment with Plasmodium falciparum [2], 52.5 nM.

Consider `c1cc(C2=NCCN2)ccc1OCCCCCOc1ccc(C2=NCCN2)cc1`, for which the values for the IC50 with Plasmodium falciparum [1] and in the experiment on Plasmodium falciparum [2] were 3.39 nM and 34.7 nM, respectively.

Consider `N=C(N)c1ccc(OCCCCCOc2ccc(C(=N)N)cc2)cc1` [PENTAMIDINE], for which the figures for the IC50 in the experiment on Plasmodium falciparum [1] and with Plasmodium falciparum [2] were 12.3 nM and 56.2 nM, respectively.
